Data: ChEMBL document CHEMBL1123578, “Stereochemical studies on the cytochrome P-450 catalyzed oxidation of (S)-nicotine to the (S)-nicotine delta 1'(5')-iminium species” (J Med Chem, 1987)

Tests used:
Format in all cases: functional
Conditions in all cases: Microsome
Homo sapiens [1] = species on record: Homo sapiens; assay: Percent Deuterium retention was measured for the corresponding alpha-cyano amine in the human liver microsomes and value from experiment I are reported.
Outline: (§1)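 Human liver microsomes from three separate sources (homogenized in 4 mL KCl/g liver), 3 mg protein/mL. E or Z (S)-nicotine-5'-d1 (0.5 mM) was incubated 30 min at 37 °C in 0.2 M K phosphate pH 7.4 with 1.5 mM MgCl2, 1.0 mM NaCN and 1 mg/mL NADPH. The 5'-cyano adducts were ether-extracted and measured by GC-EIMS SIM (m/z 109-111) with isotope and contaminant corrections.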

Oryctolagus cuniculus [2] = species on record: Oryctolagus cuniculus; assay: Percent Deuterium retention was measured for the corresponding alpha-cyano amine in the Dutch rabbit liver microsomes and value from experiment V are reported.
Outline: (§2)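 Liver microsomes from male Dutch rabbits (homogenized in 2 mL KCl/g liver), 3 mg protein/mL. The E or Z (S)-nicotine-5'-d1 (0.5 mM) was incubated in 0.2 M K phosphate pH 7.4 with 1.5 mM MgCl2, 1.0 mM NaCN and 1 mg/mL NADPH for 30 min at 37 °C.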

Oryctolagus cuniculus [3] = species on record: Oryctolagus cuniculus; assay: Percent Deuterium retention was measured for the corresponding alpha-cyano amine in the Dutch rabbit liver microsomes and value from experimentI V are reported.; outline: as §2
Oryctolagus cuniculus [4] = species on record: Oryctolagus cuniculus; assay: Percent Deuterium retention was measured for the corresponding alpha-cyano amine in the Dutch rabbit liver microsomes and value from experiment VI are reported.; outline: as §2
Homo sapiens [5] = species on record: Homo sapiens; assay: Percent Deuterium retention was measured for the corresponding alpha-cyano amine in the human liver microsomes and value from experiment II are reported.; outline: as §1
Oryctolagus cuniculus [6] = species on record: Oryctolagus cuniculus; assay: Percent Deuterium retention was measured for the corresponding alpha-cyano amine in the Dutch rabbit liver microsomes and value from experiment I are reported.; outline: as §2
Homo sapiens [7] = species on record: Homo sapiens; assay: Percent Deuterium retention was measured for the corresponding alpha-cyano amine in the human liver microsomes and value from experiment III are reported.; outline: as §1
Oryctolagus cuniculus [8] = species on record: Oryctolagus cuniculus; assay: Percent Deuterium retention was measured for the corresponding alpha-cyano amine in the Dutch rabbit liver microsomes and value from experiment II are reported.; outline: as §2
Oryctolagus cuniculus [9] = species on record: Oryctolagus cuniculus; assay: Percent Deuterium retention was measured for the corresponding alpha-cyano amine in the Dutch rabbit liver microsomes and value from experiment III are reported.; outline: as §2
Oryctolagus cuniculus [10] = species on record: Oryctolagus cuniculus; assay: Percent Deuterium retention was measured for the corresponding alpha-cyano amine in the Dutch rabbit liver microsomes and value from experiment IV are reported.; outline: as §2
Homo sapiens [11] = species on record: Homo sapiens; assay: Percent Deuterium retention was measured for the corresponding alpha-cyano amine in the human liver microsomes and value from experiment III are reported; outline: as §1

Structure (SMILES)	Deuterium retention (Homo sapiens [1])	Deuterium retention (Oryctolagus cuniculus [2])	Deuterium retention (Oryctolagus cuniculus [3])	Deuterium retention (Oryctolagus cuniculus [4])	Deuterium retention (Homo sapiens [5])	Deuterium retention (Oryctolagus cuniculus [6])	Deuterium retention (Homo sapiens [7])	Deuterium retention (Oryctolagus cuniculus [8])	Deuterium retention (Oryctolagus cuniculus [9])	Deuterium retention (Oryctolagus cuniculus [10])	Deuterium retention (Homo sapiens [11])
CN1[C@H](C#N)CC[C@H]1c1cccnc1	3%	27%	28%	16%	24%	34%	3%	22%	30%		
CN1[C@@H](C#N)CC[C@H]1c1cccnc1	92%	77%		88%	84%	87%		81%	89%	79%	91%
